Active and inactive are the calls of the source. The calls are words filed in the database; no cut-off is given here.

For four compounds, Activity, inhibition and Time results are on record in ChEMBL document CHEMBL3627708, “A multifunctional, light-activated prochelator inhibits UVA-induced oxidative stress” (Bioorg Med Chem Lett, 2015).

For data set [1], the system named is ARPE-19. Put plainly: Cytoprotective activity in human ARPE19 cells assessed as reduction of UVA radiation-mediated cell death at 5 to 100 uM preincubated for 2 hrs followed by 40 mins UVA irradiation measured after 5 hrs by LDH release assay. The data set is classed as functional, cell-based. Summed up: (§1)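 ARPE-19 retinal pigment epithelial cells pre-treated 2 h with compound (5–100 µM range tested), then exposed to UVA for 40 min at 600 kJ/m2. Cell death read 5 h after irradiation; triplicate wells per treatment, normalized to cells treated with 2% Triton X-100.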
Background: Release of lactate dehydrogenase indicates damage to the cell membrane.

The nature of data set [2]: […] of Fe-dependent reactive oxygen species formation after 90 mins by H2DCF-DA-based fluorescence assay. The data set is classed as physicochemical. The conditions noted are these: 1.5 h. Summed up:
(§2)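 H2DCF (20 µM) oxidation to DCF driven by 10 µM FeCl3, 10 µM NTA, 1 mM H2O2 and 1 mM ascorbate in PBS pH 7.4. Compound tested over a concentration range alongside trolox. Control wells hold Fe, NTA, H2O2 and ascorbate only. DCF read at ex 485/em 535 nm.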

Data set [3] is described as follows: Cytotoxicity against human ARPE19 cells assessed as cell viability up to 100 uM after 24 hrs by Cell Titer Blue assay. The conditions noted are these: arpe-19, 24 h. The class given is cell-based. Summed up: (§3)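 ARPE-19 cells incubated with compound for 24 h or extended to 72 h, doses up to 100 µM, then assessed for cytotoxicity.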
Data set [4] is described as follows: Inhibition of Fe-dependent reactive oxygen species formation at 10 to 5000 uM after 90 mins by H2DCF-DA-based fluorescence assay. The data set is classed as functional. Summed up: as §2
Data set [5] can be described thus: Cytotoxicity against human ARPE19 cells assessed as cell viability at <25 uM after 72 hrs by Cell Titer Blue assay. The conditions noted are these: arpe-19, 72 h. The class given is cell-based. Summed up:
as §3
A general note: Resazurin is reduced to fluorescent resorufin, in cell work by metabolically active cells.

A short description of data set [6]: Metal chelating activity assessed as formation of compound-Fe3+ complex by measuring free calcein level at 10 uM irradiated with UVA for 15 secs measured after 1 hr by fluorescence-based microplate assay. The class given is physicochemical. Summed up:
(§4)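 Calcein competition in PBS: 2 µM calcein with 2 µM (NH4)2Fe(SO4)2, forming Fe3+(calcein) in situ. Compound added at 10 µM, with or without 15 s photolysis in a photoreactor (λmax 350 nm). Calcein emission recorded 1 h after photolysis; triplicate, SD.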

Data set [7] can be described thus: Metal chelating activity assessed as formation of compound-Fe3+ complex by measuring free calcein level at 10 uM after 1 hr by fluorescence-based microplate assay in absence of UVA irradiation. The data set is classed as physicochemical. Summed up: as §4
Data set [8] in a line: Cytotoxicity against human ARPE19 cells assessed as cell viability at 75 to 100 uM after 72 hrs by Cell Titer Blue assay. The class given is cell-based. The conditions noted are these: arpe-19, 72 h. Summed up: as §3
Data set [9] can be described thus: Inhibition of Fe-dependent reactive oxygen species formation after 1 hr by H2DCF-DA-based fluorescence assay. The class given is functional. Summed up:
(§5)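 H2DCF (20 µM) in PBS pH 7.4 with 10 µM FeCl3, 10 µM NTA, 1 mM ascorbic acid and 1 mM H2O2. Wells dosed with chelator or prochelator, the latter either irradiated (+) or not irradiated (−) with UVA. DCF fluorescence read at ex 485/em 535 nm. Background from wells with only H2DCF and buffer subtracted.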

Data set [10] is described as follows: Photoconversion of the compound in PBS buffer assessed as time required to show HAPI peak at 50 uM irradiated with UVA for 75 secs by LC-MS analysis. The class given is physicochemical. The conditions noted are these: 75 s. Summed up:
(§6)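 Prochelator solutions analysed by LC-MS before and after UVA irradiation. New peaks identified by matching elution times and mass spectra to authentic umbelliferone and HAPI.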

A short description of data set [11]: Photoconversion of the compound in PBS buffer assessed as time required to show umbelliferone peak at 50 uM irradiated with UVA for 75 secs by LC-MS analysis. The data set is classed as physicochemical. The conditions noted are these: 75 s. Summed up: as §6
Data set [12] can be described thus: Inhibition of Fe-dependent reactive oxygen species formation at 200 uM after 1 hr by H2DCF-DA-based fluorescence assay in absence of UVA irradiation. The data set is classed as functional. Summed up: as §5
Data set [13] is described as follows: Inhibition of Fe-dependent reactive oxygen species formation at 10 to 200 uM irradiated with UVA for 15 secs measured after 1 hr by H2DCF-DA-based fluorescence assay. The data set is classed as functional. Summed up: as §5
Data set [14] relates to ARPE-19. Put plainly: Cytoprotective activity in human ARPE19 cells assessed as reduction of UVA radiation-mediated cell death at 75 to 100 uM preincubated for 2 hrs followed by 40 mins UVA irradiation measured after 5 hrs by LDH release assay. The data set is classed as functional, cell-based. Summed up: as §1
For data set [15], the system named is ARPE-19. In words: Cytoprotective activity in human ARPE19 cells assessed as reduction of UVA radiation-mediated cell death at < 50 uM preincubated for 2 hrs followed by 40 mins UVA irradiation measured after 5 hrs by LDH release assay. The data set is classed as functional, cell-based. Summed up: as §1
The nature of data set [16]: Inhibition of Fe-dependent reactive oxygen species formation at 10 to 100 uM after 1 hr by H2DCF-DA-based fluorescence assay in absence of UVA irradiation. The data set is classed as functional. Summed up: as §5

As to `O=c1ccc2ccc(O)cc2o1` [UMBELLIFERONE], the result in data set [1] was inactive. For the same compound, the Activity result was “Dose-dependent effect” in data set [2] and “Non-toxic” in data set [3].
On to `Cc1c(C)c2c(c(C)c1O)CCC(C)(C(=O)O)O2` (stereo not drawn), for which the inhibition entry in data set [4] was “Active”.
On to `C/C(=N\NC(=O)c1ccncc1)c1ccccc1O`, for which the result in [1] was Active. Also, the Activity entry in data set [5] is listed as “Non-toxic”; in data set [6] it was “Active”; in data set [7], “Active”; in data set [8], “Toxic”; in data set [3], “Non-toxic”. Besides, in [9], the inhibition result is “Dose-dependent effect”.
Take `C/C(=N\NC(=O)c1ccncc1)c1ccccc1OC(=O)/C=C/c1ccc(O)cc1O`: the Time came to 11.7 min in data set [10] and 8.3 min in data set [11]. Moreover, the Activity entry in data set [5] was “Non-toxic”; in data set [6], “Active”; in data set [7] it was “Not Active”; in data set [8] it was “Toxic”; in [3], “Non-toxic”. The inhibition result in [12] and in data set [13] was “Active” throughout. For the same compound, in data set [14], the outcome was inactive. The result in data set [15] was Active. Moreover, in data set [16], the inhibition result is “inactive”.
